These results are taken from ChEMBL document CHEMBL2046273, “3-Hydroxy-1H-quinazoline-2,4-dione derivatives as new antagonists at ionotropic glutamate receptors: molecular modeling and pharmacological studies” (Eur J Med Chem, 2012).

The source made the active and inactive calls. No cut-off for these calls is given here.

Assay [1] can be described thus: Displacement of [3H]AMPA from AMPA receptor in rat cortical synaptical membrane. In kind it is cell membranes.
The target in a further assay is Glutamate NMDA receptor. Description: Displacement of [3H]glycine from NMDA receptor in rat cortical synaptical membrane. In kind it is cell membranes. For orientation: Displacement assays read how much labelled ligand stays bound in the presence of the test substance.
Assay [2] in a line: Displacement of [3H]kainate from high affinity kainate receptor in rat cortical membrane. In kind it is cell membranes.
For assay [3], the target named is Glutamate NMDA receptor (Rattus norvegicus) (UniProt P35439+Q00959+Q00960+Q00961+Q62645+Q8VHN2+Q9R1M7). Description: Displacement of [3H]glycine from NMDA receptor in rat cortical synaptical membrane at 100 uM. In kind it is cell membranes. In outline: (§1)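 Rat cortical membranes, test compound at 100 µM single concentration. Diluted in buffer from a 1 mM stock in 50% DMSO. Result given as percent inhibition of specific radioligand binding. Determinations were done in triplicate, 3–4 separate experiments.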

Assay [4] can be described thus: Neuroprotective activity in organotypic Wistar rat hippocampal CA1 region slices assessed as protection from oxygen-deprivation-induced neuronal damage at 30 uM dosed during 30 mins insult and subsequent 24 hrs recovery period by propidium iodide staining-based fluorescence analysis (reference value: 57 +/- 8%). In kind it is functional.
The species named for assay [5] is Mus musculus. Put plainly: Antagonist activity at NMDA receptor in mouse cortical wedge assessed as inhibition of NMDA-induced membrane depolarization at 10 uM by electrophysiological assay. In kind it is functional. In outline: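 Mouse cortical wedge preparation; antagonism measured as inhibition of depolarization evoked by NMDA, with test compound at 10 µM.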

Assay [6] in a line: Antagonist activity at AMPA receptor in mouse cortical wedge assessed as inhibition of S-AMPA-induced membrane depolarization by electrophysiological assay. In kind it is functional.
Assay [7] relates to Hippocampus. Description: Neuroprotective activity in Wistar rat hippocampal CA1 region assessed as change in field excitatory postsynaptic potential at basal conditions at 1 to 5 uM by electrophysiological analysis. In kind it is functional, tissue-based.
The nature of assay [8]: Antagonist activity at kainate receptor in Wistar rat acute hippocampal CA1 region slices assessed as reduction in field excitatory postsynaptic potential amplitude at basal conditions at 1 uM by electrophysiological analysis. In kind it is functional. The conditions noted are these: Hippocampus.
In assay [9] the test system is Hippocampus. Description: Neuroprotective activity in Wistar rat acute hippocampal CA1 region assessed as protection from oxygen glucose deprivation-induced anoxia depolarization at 1 uM administered 15 mins before and during 7 mins oxygen-deprivation challenge. In kind it is functional, tissue-based. In outline: (§2)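 Acute rat hippocampal slices superfused with aCSF, compound in DMSO (final under 0.001%). Applied 15 min before and during 7-min OGD. Anoxic depolarization recorded in CA1 as negative DC voltage shift, with loss of fepsp followed on reperfusion with oxygenated glucose-containing aCSF. n = 3 (1 µM) or 6 (5 µM).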

Assay [10] has as its system Hippocampus. Put plainly: Neuroprotective activity in Wistar rat acute hippocampal CA1 region slices assessed as protection from oxygen glucose deprivation-induced anoxic depolarization at 5 uM administered 15 mins before and during 7 mins oxygen glucose deprivation challenge. In kind it is functional. The procedure, abridged: as §2
A short description of assay [11]: Antagonist activity at kainate receptor in Wistar rat acute hippocampal CA1 region slices assessed as reduction in field excitatory postsynaptic potential amplitude at basal conditions at 5 uM by electrophysiological analysis. In kind it is functional. The conditions noted are these: Hippocampus.
The nature of assay [12]: Antagonist activity at kainate receptor in Wistar rat acute hippocampal CA1 region slices assessed as reduction of kainate-induced field excitatory postsynaptic potential suppression at 1 uM by electrophysiological analysis relative to untreated pre-drug level (reference value: 52.1 +/- 15.3%). In kind it is functional, Hippocampus. More on the design: scale not given: the % may be the effect or the level left.

The species named for assay [13] is Rattus norvegicus. Put plainly: Displacement of [3H]AMPA from AMPA receptor in rat cortical synaptical membrane at 100 uM. In kind it is cell membranes. The procedure, abridged:
as §1

The nature of assay [14]: Antagonist activity at NMDA receptor in mouse cortical wedge assessed as inhibition of NMDA-induced membrane depolarization by electrophysiological assay. In kind it is functional.
Assay [15] is filed under the species Rattus norvegicus. Description: Displacement of [3H]kainate from kainate receptor in rat cortical membrane at 100 uM. In kind it is cell membranes. The procedure, abridged:
as §1

The test system of assay [16] is Mus musculus. Put plainly: Anticonvulsant activity in Swiss albino mouse assessed as protection from PTZ-induced seizures at 30 mg/kg, po administered 30 mins before PTZ challenge measured after 30 mins. In kind it is functional. In outline:
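Male Swiss albino mice (23–30 g), housed 15 per cage, 23 ± 1 °C, 12 h light/dark. Test drug dispersed in 1% sodium carboxymethylcellulose and given orally in 10 ml/kg. PTZ given 90 mg/kg s.c. 30 min later. Clonic generalized convulsions scored over 30 min, expressed as % protection.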

A short description of assay [17]: Neuroprotective activity in organotypic Wistar rat hippocampal CA1 region slices assessed as protection from oxygen-deprivation-induced neuronal damage at 1 uM dosed during 30 mins insult and subsequent 24 hrs recovery period by propidium iodide staining-based fluorescence analysis (reference value: 57 +/- 8%). In kind it is functional.

In general, Ki refers to the equilibrium dissociation constant of an inhibitor or competing ligand from its target. As a reminder, the IC50 is the concentration that gives 50% inhibition. For the compound `O=c1[nH]c2cc(Cl)c([N+](=O)[O-])cc2c(=O)n1O`, the inhibition constant (Ki) in [1] came out at 1.3 µM; at Glutamate NMDA receptor, 1.1 µM. Further, the IC50 in assay [2] was found to be 19.1 µM.

In the case of `O=c1[nH]c2cc(C(F)(F)F)ccc2c(=O)n1O`, the inhibition constant Ki was 4.8 µM in assay [1] and 0.85 µM on Glutamate NMDA receptor. The 50% inhibitory concentration (IC50) in [2] turned out to be 37.6 µM.

In general, inhibition refers to the share of the control response that was lost under treatment. Take `NS(=O)(=O)c1cccc2c1c([N+](=O)[O-])cc1nc(O)c(O)nc12` [NBQX]: the Imax in assay [3] stood at 3%. Besides, the Activity in [4] was found to be 20%. The Ki in assay [1] was 0.07 µM. Besides, in the assay filed under Mus musculus [5], the inhibition entry is “inactive”. Also, the IC50 in [2] came out at 7 µM; in assay [6] it was 0.2 µM.

As to `O=C(O)c1ccccc1C(=O)Nc1cc2c(=O)n(O)c(=O)[nH]c2cc1Cl`, the result in the assay with Hippocampus [7] was Active. The inhibition at 1 µM in [8] came to 19.2%. Also, the result in the assay on Hippocampus [9] was inactive. The Activity was 92.2% in the assay with Hippocampus [10] and 85.8% in assay [12]. The inhibition at 5 µM in assay [11] turned out to be 39.6%.

Take `O=C(O)c1ccccc1C(=O)Nc1cc2c(=O)n(O)c(=O)[nH]c2cc1C(F)(F)F`: the Imax in assay [3] was 10%; in the assay listed under Rattus norvegicus [13], 8%. This compound also gave an IC50 in [2] of 25 µM.

Take `O=C(O)c1cc(O)c2c(Cl)cc(Cl)cc2n1`: the Imax in the assay filed under Rattus norvegicus [13] is 5%; in the assay listed under Rattus norvegicus [15], 8%. Also, the figures for the half-inhibitory concentration (IC50) in assay [14] and in assay [6] were 4.7 µM and 52 µM, respectively. Besides, on Glutamate NMDA receptor, affinity was put at a Ki of 0.08 µM.

In the case of `O=C(O)c1ccn(-c2cc3c(=O)n(O)c(=O)[nH]c3cc2C(F)(F)F)c1`, the figures for the Ki (in assay [1]; at Glutamate NMDA receptor) were 0.46 µM and 5.1 µM, respectively. Moreover, the IC50 is greater than 50 µM in [14], 17.3 µM in [2] and 2.9 µM in [6].

Consider `O=c1[nH]c2cc(C(F)(F)F)c([N+](=O)[O-])cc2c(=O)n1O`, for which the inhibitory constant (Ki) in assay [1] was 0.26 µM; at Glutamate NMDA receptor, 1.3 µM. This compound had an IC50 in assay [2] of 7 µM.

Consider `Nc1cc2c(=O)n(O)c(=O)[nH]c2cc1C(F)(F)F`, for which the Ki (in [1]; at Glutamate NMDA receptor) was 6.1 µM throughout. Also, the 50% inhibitory concentration (IC50) in assay [2] was 32 µM.

For the compound `O=Cc1ccn(-c2cc3c(=O)n(O)c(=O)[nH]c3cc2C(F)(F)F)c1`, the figures for the Ki (in assay [1]; on Glutamate NMDA receptor) were 0.72 µM and 0.8 µM, respectively. The values for the IC50 in assay [14], in [2] and in assay [6] were 7 µM, 4.2 µM and 1.5 µM, respectively.

Consider `COn1c(=O)[nH]c2cc(C(F)(F)F)c(-n3cnnc3)cc2c1=O`, for which the Imax in assay [3] stood at 21%; in the assay listed under Rattus norvegicus [15], 0%. The same compound yielded an inhibition constant (Ki) in assay [1] of 20 µM.

With `O=c1[nH]c2cc(C(F)(F)F)c(-n3cnnc3)cc2c(=O)n1O`, the Activity in the assay with Mus musculus [16] is reported as 65.5%; in [17], 29%. Further, affinity at Glutamate NMDA receptor was put at a Ki of 6.5 µM.

On to `O=c1[nH]c2cc(C(F)(F)F)c(-n3cccc3)cc2c(=O)n1O`, for which the values for the Imax (in [3]; in the assay listed under Rattus norvegicus [15]) were 32% and 10%, respectively. Besides, the inhibitory constant (Ki) in assay [1] is 126 µM.
